Published values gathered from unrelated publications.
Protocols differ between the studies behind these lines.

SMILES	species	matrix	route	dose	time	setting	concentration
O=S(=O)(c1cccc(C(F)(F)F)c1)N1CCc2ccc(OCc3c(Cl)cncc3Cl)cc21	mouse	plasma	intraperitoneal	10 mg/kg	4 h	–	620 nM
O=c1nc(N2CCN(CC3CCCCC3)CC2)sc2c([N+](=O)[O-])cc(C(F)(F)F)cc12	CD-1 mouse	lung	oral	100 mg/kg	4 h	–	620 ng/mL
O=S(=O)(c1cccc(C(F)(F)F)c1)N1c2cc(OCc3c(Cl)cncc3Cl)ccc2CC1C(F)(F)F (stereo not drawn)	mouse	plasma	intraperitoneal	10 mg/kg	2 h	–	600 nM
CC(C)(Nc1nc(-c2ccccn2)nc2ccccc12)c1ccccn1	female BALB/c mouse	plasma	intravenous	1 mg/kg	1 h	–	487 ng/mL
CC(C)CN(C[C@@H](O)[C@H](Cc1ccccc1)NC(=O)O[C@H]1CO[C@H]2OCC[C@H]21)S(=O)(=O)c1ccc(N)cc1	BALB/c mouse	brain	intravenous	25 mg/kg	6 h	–	1.85 ng/g
O=c1cc(-c2ccccc2)oc2c(O)c(O)ccc12	male CD-1 mouse	plasma	oral	50 mg/kg	4 h	–	24 ng/mL
[2H]c1c([2H])c([2H])c(-c2ccc([C@H](Cn3ccnc3)NC(=O)c3ccc(-c4nnc(-c5ccccc5)o4)cc3)c(Cl)c2)c([2H])c1[2H]	BALB/c mouse	liver	oral	25 mg/kg	4 h	single dose	17000 nM
COc1cc(F)c([C@@H]2CNC(=O)[C@H]2NC(=O)Nc2ccccc2)c(F)c1	C57BL/6 mouse	plasma	oral	3 mg/kg	2 h	–	84 nM
O=C(O)C1CCN(c2ncc(-c3ccc4c(c3)OCCCO4)s2)CC1	male Swiss mouse	plasma	oral	30 mg/kg	2 h	single dose	5990 ng/mL
O=S(=O)(c1ccc(-c2ccc3nccc(Nc4ccncn4)c3c2)cc1)N1CCOCC1	female BALB/c mouse	plasma	intraperitoneal	10 mg/kg	1 h	–	1290 ng/mL
CC(C)Oc1cccc(-c2cnc(N3CCC(C(N)=O)CC3)s2)c1	male Swiss mouse	plasma	oral	30 mg/kg	24 h	single dose	20.6 ng/mL
Cc1c2ccnc(C(=O)N[C@H](C)CN(C)C)c2cc2c3cc(O)ccc3n(C)c12	male C57BL/6 mouse	plasma	intraperitoneal	10 mg/kg	2 h	single dose	80 nM
CC(C)Cc1nn(C)c(=O)c2c(SCCCO)n(Cc3cccc4ccccc34)cc12	mouse	lung	intraperitoneal	20 mg/kg	7 days	single dose	0 nM
CSc1cc(Oc2ccnc3[nH]c(=O)cnc23)ccc1NC(=O)Nc1cc(C(C)(C)C)nn1-c1ccccc1	BALB/c mouse	plasma	oral	10 mg/kg/day	14 h	–	~1000 nM
Cc1ccc(-c2cccc3cnc(Nc4ccc(C(=O)N5CCOCC5)cc4)nc23)cn1	mouse	brain	intraperitoneal	10 mg/kg	2 h	–	0 nM
c1ccc(-c2nc(N3CCC(c4ccccn4)C3)c3ccccc3n2)nc1 (stereo not drawn)	female BALB/c mouse	plasma	oral	50 mg/kg	2 h	–	2730 ng/mL
O=S(=O)(c1cccc(C(F)(F)F)n1)N1CCc2ccc(OCc3c(F)cccc3Cl)cc21	mouse	plasma	intraperitoneal	10 mg/kg	4 h	–	120 nM
COc1cc(C)c(Sc2cnc(NC(=O)c3ccc(N4CCN(CCCCCCCNC(=O)COc5cccc6c5C(=O)N(C5CCC(=O)NC5=O)C6=O)CC4)cc3)s2)cc1C(=O)N1CCN(C(C)=O)CC1 (stereo not drawn)	male C57BL/6 mouse	plasma	intraperitoneal	10 mg/kg	8 h	single dose	~100 nM
